From PubChem
GRIN3A LBD mod – NR3A (human) ligand-binding domain modulation; NR3A LBD differential scanning fluorimetry, Tm shift; 0% = protein alone, 100% = glycine-bound protein; Tm shift relative to glycine control, % at 25 µM; 340,000 compounds, 2.5% hits;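 active means melting temperature shift of at least 10% of the positive control shift, at one fixed dose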
hiPSC survival – hiPSC single-cell survival enhancement; ATPlite luminescence; 100% = ROCK inhibitor wells, 0% = DMSO; survival enhancement, % at 20 µM; 360,000 compounds, 0.044% hits; in the data active means survival enhancement above about 18%;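 further: cells exposed to compounds for 16 hours before the ATP read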
SENP1 inh – blocks the human SENP1 SUMO protease catalytic domain | AID 624204 | inhibition, % at 10 µM | recombinant SENP1 catalytic domain, CyPet-SUMO1-YPet FRET cleavage | Q9P0U3 | 360,000 compounds, 0.21% hits;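 active means inhibition at least 30% at 10 µM, raw YFP signal under a set limit, fluorescence ratio 0.5 to 1.5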;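 further: 0% = enzyme with DMSO and 100% = no enzyme wells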
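Assay system – human recombinant His6-tagged SENP1 catalytic domain enzyme · Input – SENP1 enzyme, 20 pM final · Buffer or medium – Tris pH 8 buffer plus EDTA, NaCl, BME, BSA, NP40, catalase · Schedule – 50 min reaction at room temperature · Technique – FRET read of cyan and yellow fluorescence · Control set – no-enzyme wells low, DMSO-plus-enzyme wells high control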
H9c2 protect – modulators protecting cardiomyocytes from myocardial damage; 360,000 compounds, 0.63% hits; H9c2 cardiomyocytes, H2O2 injury protection, ATPLite, 2 h; protection from H2O2 cell death, % at 20 µM;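 active means compounds giving at least 50% protection of heart cells from peroxide-induced death in the single-dose screen, raw or plate-pattern-corrected value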;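 further: 0% = DMSO wells with peroxide and 100% = DMSO wells without peroxide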
Arr AP2 block – human beta-arrestin and AP2 interaction inhibition; inhibition, % at 10 µM; 340,000 compounds, 0.31% hits; FITC-arrestin peptide / GST-AP2 beads, flow cytometry; AP2 beta2 appendage carries R879A mutation;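 active means inhibition above a set limit, near 3 SD of compounds lacking own fluorescence, cut at about 54% in these data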;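 further: plate controls were DMSO wells for no effect and 5 µM unlabelled arrestin peptide for full effect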
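System: GST-AP2 R879A bound to glutathione beads, E. coli-expressed. Also added: 50 nM FITC-arrestin peptide. Schedule: compound with beads 12 min RT, then probe 1 h RT. Signal: bead flow cytometry, FITC channel. Read-out basis: percent response.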
FAS-TE inh – blocks the thioesterase domain of human fatty acid synthase | 360,000 compounds, 0.67% hits | P49327 | inhibition, % at 15 µM | AID 602261 | recombinant FAS-TE, OMFH fluorogenic substrate, fluorescence endpoint;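 active means compounds whose normalised, plate-corrected inhibition of enzyme fluorescence in the single-dose primary screen is 50% or more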;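 further: 0% = DMSO with enzyme and 100% = substrate without enzyme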
The depositor's hits bear a star. Most compounds without a hit are left out; they make up all but 4% or so of the library.

What do the screens show for `O=C(CSc1nc2[nH]c(=O)cc(O)c2s1)Nc1ccc(Cl)c(C(F)(F)F)c1`?
GRIN3A LBD mod: 12*; hiPSC survival: 0; SENP1 inh: -13; H9c2 protect: -5; Arr AP2 block: -3; FAS-TE inh: -4

How did COc1ccc(NC(=O)Cn2c([N+](=O)[O-])cnc2C)c(OC)c1 do in these assays?
hiPSC survival: 2; SENP1 inh: 1; H9c2 protect: 14; FAS-TE inh: -12

How did COc1ccc(OCC(=O)Nc2nc3ccc(NC(C)=O)cc3s2)cc1 do in these assays?
GRIN3A LBD mod: 14*; hiPSC survival: -1; SENP1 inh: 2; H9c2 protect: 20; Arr AP2 block: -13; FAS-TE inh: -3

What do the screens show for `COc1ccc(C(=O)Nc2cccc(/C(C)=N/NC(=O)c3ccc([N+](=O)[O-])c(C)c3)c2)cc1OC`?
GRIN3A LBD mod: -7; hiPSC survival: 0; SENP1 inh: 2; H9c2 protect: 95*; Arr AP2 block: -1; FAS-TE inh: 8

How did COc1cccc(NC(=O)C2(C)CCN2C(=O)CC2CCCC2)c1 (stereo not drawn) do in these assays?
hiPSC survival: -2; SENP1 inh: 0; H9c2 protect: -1; FAS-TE inh: -1

How did Cc1occc1C(=O)Nc1ccc2ccccc2c1 do in these assays?
GRIN3A LBD mod: 24*; hiPSC survival: 0; SENP1 inh: -4; H9c2 protect: -21; Arr AP2 block: 8; FAS-TE inh: 5

What do the screens show for `CS(=O)(=O)c1ccc(C(=O)Nc2cccc(-c3nc4ccccc4[nH]3)c2)cc1`?
GRIN3A LBD mod: 13*; hiPSC survival: 1; SENP1 inh: 1; H9c2 protect: 45; Arr AP2 block: 1; FAS-TE inh: -4

What do the screens show for `COc1ccc(NC(=O)c2sc(=O)n(Cc3cccc(C(F)(F)F)c3)c2C)cc1OC`?
hiPSC survival: -1; SENP1 inh: 0; H9c2 protect: -2; FAS-TE inh: 17

Results for CC(C)(O)CC[C@@H](O)[C@](C)(O)[C@H]1CC[C@@]2(O)C3=CC(=O)[C@@H]4C[C@@H](O)[C@@H](O)C[C@]4(C)[C@H]3CC[C@]12C ?
GRIN3A LBD mod: 4; hiPSC survival: 0; SENP1 inh: -1; H9c2 protect: 3; Arr AP2 block: 15; FAS-TE inh: -2

Results for O=C(NN1C(=O)c2ccccc2NC1c1ccccn1)c1ccc([N+](=O)[O-])cc1 (stereo not drawn) ?
GRIN3A LBD mod: -8; hiPSC survival: 1; SENP1 inh: 1; H9c2 protect: 7; Arr AP2 block: 11; FAS-TE inh: 42

What do the screens show for `COC(=O)C1(C(=O)OC)C/C=C\CN(S(=O)(=O)c2ccccc2[N+](=O)[O-])CC1`?
hiPSC survival: 0; SENP1 inh: 3; FAS-TE inh: 0

How did COC(=O)c1ccc(Nc2cc(C)nc3ccc(C)cc23)cc1 do in these assays?
GRIN3A LBD mod: -2; hiPSC survival: -1; SENP1 inh: -2; H9c2 protect: -9; Arr AP2 block: 10; FAS-TE inh: 5

How did COc1ccc(-c2cnc3c(NC(C)=O)cc(-c4ccc(C(=O)N5CCOCC5)cc4)cn23)cc1OC do in these assays?
hiPSC survival: -2; SENP1 inh: 0; H9c2 protect: 43; FAS-TE inh: -2

What do the screens show for `Cc1cccc(-c2cnn(-c3ccccc3)c2N)c1`?
GRIN3A LBD mod: 0; hiPSC survival: 0; SENP1 inh: -1; H9c2 protect: -13; Arr AP2 block: -10; FAS-TE inh: -3

What do the screens show for `COc1ccc2cc(C3CC(c4ccco4)=NN3S(C)(=O)=O)c(Cl)nc2c1` (stereo not drawn)?
GRIN3A LBD mod: 0; hiPSC survival: 0; SENP1 inh: -9; H9c2 protect: -11; Arr AP2 block: -4; FAS-TE inh: -3

How did Cc1cc2nc(C(C)(C)C)c(Cc3cccc(F)c3)n2c(C)c1Br do in these assays?
hiPSC survival: -1; SENP1 inh: -5; H9c2 protect: -8; FAS-TE inh: 18

Results for COC(=O)C[C@H]1C=C[C@H](NC(=O)Nc2ccccc2)[C@@H](CO)O1 ?
SENP1 inh: 1

How did Cc1ccccc1NC(=O)COC(=O)c1ccc(CSc2ccc(Cl)cc2)cc1 do in these assays?
GRIN3A LBD mod: 12*; hiPSC survival: 1; SENP1 inh: 3; H9c2 protect: -6; Arr AP2 block: 0; FAS-TE inh: -9

What do the screens show for `Cc1cccc(N=C2NN=C(c3c(C)[nH]c4ccccc34)CS2)c1`?
GRIN3A LBD mod: 19*; hiPSC survival: -1; SENP1 inh: 2; H9c2 protect: -5; Arr AP2 block: -11; FAS-TE inh: -83

Results for CCOc1ccc(CCN2C(=S)N([C@@H](CC(C)C)CN3CCCC3CN3C(=S)NC[C@@H]3Cc3ccc(O)cc3)C[C@@H]2Cc2ccccc2)cc1 (stereo partly drawn) ?
GRIN3A LBD mod: 31*; hiPSC survival: -2; SENP1 inh: 1; H9c2 protect: -20; Arr AP2 block: 11; FAS-TE inh: -145

What do the screens show for `Cc1ccc2c(c1)[C@H]1[C@H](CO2)[C@H](c2ccccc2)[C@]2(C)C(=O)N(Cc3ccc(F)cc3)CC(=O)N12`?
GRIN3A LBD mod: -2; hiPSC survival: 2; SENP1 inh: 29; H9c2 protect: 9; Arr AP2 block: -4; FAS-TE inh: 24

Results for Cc1ccc(NC(=O)c2c(C)noc2-c2snnc2C)cc1 ?
GRIN3A LBD mod: 12*; hiPSC survival: 0; SENP1 inh: -1; H9c2 protect: -2; Arr AP2 block: 6; FAS-TE inh: 33

Results for O=C(COC(=O)c1cc(NS(=O)(=O)c2cccs2)ccc1O)Nc1cc(Cl)ccc1Cl ?
GRIN3A LBD mod: 30*; hiPSC survival: 1; SENP1 inh: 1; H9c2 protect: -9; Arr AP2 block: 0; FAS-TE inh: 8

Results for O=C1C(CCS(=O)c2ccccc2)C(=O)N(c2ccccc2)N1c1ccccc1 (stereo not drawn) ?
GRIN3A LBD mod: 17*; hiPSC survival: 4; SENP1 inh: 4; H9c2 protect: 4; Arr AP2 block: 10; FAS-TE inh: -4

Results for O=C(CNC(=O)c1ccccc1O)N/N=C/c1cc(Br)ccc1OC(=O)/C=C/c1ccco1 ?
GRIN3A LBD mod: 13*

How did Cc1ccc(N2C(=O)C3C4C=CC(CNC(=S)N5CCN(c6ccccn6)CC5)(O4)C3C2=O)cc1 (stereo not drawn) do in these assays?
GRIN3A LBD mod: 2; hiPSC survival: 0; SENP1 inh: 1; H9c2 protect: -1; Arr AP2 block: -10; FAS-TE inh: 1

What do the screens show for `COc1cccc(OC)c1C(=O)Nc1nc2ccc(S(C)(=O)=O)cc2s1`?
GRIN3A LBD mod: -2; hiPSC survival: -1; SENP1 inh: -1; H9c2 protect: 4; Arr AP2 block: -25; FAS-TE inh: 0

How did Cc1cccc(C(=O)N2CCCC(N3CCN(c4cccc(Cl)c4)CC3)C2)n1 (stereo not drawn) do in these assays?
GRIN3A LBD mod: 13*; hiPSC survival: 0; SENP1 inh: 4; H9c2 protect: 0; Arr AP2 block: -11; FAS-TE inh: -1

Results for C=CC[C@H](CC(=O)N(CCO)Cc1ccccc1)C(=O)N[C@@H](COC(=O)[C@@H](CC=C)Cc1ccc(F)cc1)Cc1c[nH]c2ccccc12 ?
GRIN3A LBD mod: 1; hiPSC survival: -1; SENP1 inh: 0; H9c2 protect: -14; Arr AP2 block: 48; FAS-TE inh: 16
